Published values collected from several papers.
Each line is one published result; the experiments were not run side by side.
Target: Glycogen synthase kinase-3 beta (GSK3B, Homo sapiens, UniProt P49841)
Method: competition with immobilised ligand

SMILES	test	conditions	remaining binding [%]
O=C(c1ccc(Nc2ncc(Cl)c(-c3cc4ccccc4s3)n2)cc1)N1CCC(N2CCCC2)CC1	binding	1 µM	37
COc1cnc(Nc2cccc(S(N)(=O)=O)c2)nc1N1CCN(c2ccccc2)CC1	binding	1 µM	97
c1cncc(-c2cccc(Nc3nccc(NC4CCCCC4)n3)c2)c1	binding	10 µM	89
Cc1cc(NC(=O)c2cccc(S(F)(F)(F)(F)F)c2)cc(-n2ccn3nc(-c4cccnc4)cc23)c1	cell-free assay	1 µM	85.4
COc1cnc(Nc2cccc(S(N)(=O)=O)c2)nc1N1CCN(c2ccccc2)C(=O)C1	binding	1 µM	91
c1cnn2ncc(-c3ccnc(N4CCC45COC5)n3)c2c1	binding	1 µM	77
O=C(NCCCN1CCOCC1)c1ccc(Nc2ncc(Cl)c(-c3ccc(Cl)s3)n2)cc1	binding	1 µM	95
N#Cc1ccc(Nc2ccc3[nH]c(=O)[nH]c3c2)c(Cl)c1	cell-free assay	1 µM	96
N#Cc1ccccc1CSc1nnc2c(n1)[nH]c1ccccc12	binding	10 µM	100
CC(C)CC(=O)N1CCc2nc(-c3ccc(Br)cc3)nc(N(C)Cc3ccccc3)c2C1	cell-free assay	0.1 µM	100
Cc1cnc(Nc2ccc(C(=O)N3CCC(N4CCCC4)CC3)cc2)nc1-c1cc2ccccc2s1	binding	1 µM	51
Nc1ncc2c(n1)-c1c([nH]c3ccc(C#CC4CC4)cc13)CCCC2	binding	1 µM	98
O=C(NCC1CCOCC1)c1n[nH]cc1NC(=O)c1c(F)cccc1F	binding	1 µM	0.2
O=C(Nc1ccc(Oc2ccc(F)cc2)cc1)N1CCc2ncccc2[C@H]1c1ccc(F)cc1	cell-free assay	1 µM	100
C[C@@H]1CN(c2ccc3ncc(-c4ccc5[nH]nc(C6CC6)c5c4)n3n2)C[C@H](C)O1	binding	0.5 µM	74
CN(C)C(=O)Cn1cc(-c2nc(C3(c4ccc(-c5cnc(N)nc5)cc4)CC3)no2)cn1	cell-free assay	1 µM	81
CCN1CCN(Cc2ccc(C(=O)Nc3ccc(C)c(Oc4ccc5c(c4)CC(=O)N5)c3)cc2C(F)(F)F)CC1	binding	1 µM	100
Cn1nc(C(=O)NCc2ccc(C(=O)O)cc2)cc1-c1ccc2[nH]ccc2c1	cell-free assay	0.1 µM	78
CN(CCCC(F)(F)F)c1nccc(-c2cnn3ncccc23)n1	binding	1 µM	87
